This is a sample that favours compounds with a hit; in the whole collection about 2.8% have one here.
PAFAH1B2 FP inh: PAFAH1B2 enzyme inhibitors, primary screen, biochemical, fluorescence polarization, human | Platelet-activating factor acetylhydrolase IB subunit alpha2 (Homo sapiens), P68402 | recombinant PAFAH1B2, FP-rhodamine activity probe | inhibition, % at 3.39 µM | actives 1.2% (n = 340,000);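 active means inhibition above the mean of all tested compounds plus 3 SD, cut at about 24% in these data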
Target sequence (P68402 whole entry, looked up): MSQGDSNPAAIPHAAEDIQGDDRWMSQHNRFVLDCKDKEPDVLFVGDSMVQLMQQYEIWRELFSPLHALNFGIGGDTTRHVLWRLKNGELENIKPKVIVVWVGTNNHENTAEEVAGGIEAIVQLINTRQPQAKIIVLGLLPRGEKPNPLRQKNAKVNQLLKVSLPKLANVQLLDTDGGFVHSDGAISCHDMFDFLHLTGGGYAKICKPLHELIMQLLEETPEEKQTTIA
PAFAH1B3 inh: PAFAH1B3 enzyme inhibitors, primary screen, biochemical, fluorescence polarization, human; Platelet-activating factor acetylhydrolase IB subunit alpha1 (Homo sapiens), Q15102; recombinant PAFAH1B3, FP-rhodamine probe; inhibition, % at 3.39 µM; actives 0.28% (n = 340,000);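 active means inhibition above the screen-wide average of all tested compounds plus 3 SD, cut at about 25% in these data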
Target sequence (Q15102 whole entry, looked up): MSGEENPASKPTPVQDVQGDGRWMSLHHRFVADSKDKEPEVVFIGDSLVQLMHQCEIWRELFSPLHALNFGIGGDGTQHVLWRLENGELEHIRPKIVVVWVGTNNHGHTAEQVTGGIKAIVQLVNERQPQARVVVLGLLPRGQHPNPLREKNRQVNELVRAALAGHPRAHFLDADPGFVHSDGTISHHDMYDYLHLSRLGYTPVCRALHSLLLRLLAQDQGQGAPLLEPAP
pPAFAH FP inh: pPAFAH enzyme inhibitors, primary screen, biochemical, fluorescence polarization, human; Platelet-activating factor acetylhydrolase (Homo sapiens), Q13093; recombinant pPAFAH, FP-rhodamine probe fluorescence polarization; inhibition, % at 3.39 µM; actives 1.5% (n = 330,000);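 active means inhibition above the mean inhibition across the screen plus 3 SD, cut at about 25% in these data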;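 further: inhibitors block binding of the rhodamine activity-based probe so polarization drops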
mABHD4 FP: ABHD4 inhibitors, primary screen, biochemical, fluorescence polarization, mouse | purified mABHD4, FP-Rh probe fluorescence polarization | AID 720543, 2013 | actives 0.54% (n = 370,000) | inhibition, % at 8.92 µM | (Lyso)-N-acylphosphatidylethanolamine lipase (Mus musculus), Q8VD66;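 active means inhibition exceeding the mean over every tested compound plus 3 SD, cut at about 30% in these data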
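Assay system: Wild-type mouse ABHD4 protein | Medium: HEPES pH 7.0 buffer, 150 mM NaCl, 0.01% Pluronic F-127 | Incubation: Enzyme–compound pre-incubation 45 min, then probe 60 min, both 25 °C | Technique: Fluorescence polarization with parallel and perpendicular emission, 525/598 nm | Evaluation: % inhibition of FP-Rh probe binding versus controls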
HTRA1 inh: HTRA1 serine protease inhibitors, primary screen, biochemical, fluorescence polarization, HTS | Q92743 | recombinant HTRA1, FP-rhodamine activity-based probe | inhibition, % at 5.96 µM | actives 0.5% (n = 340,000) | AID 504803, 2011; in the data active means inhibition above about 36%
PAFAH2 FP inh: PAFAH2 enzyme inhibitors, primary screen, biochemical, fluorescence polarization, human; inhibition, % at 3.39 µM; recombinant PAFAH2, FP-rhodamine activity probe; Platelet-activating factor acetylhydrolase 2, cytoplasmic (Homo sapiens), Q99487; actives 0.99% (n = 340,000);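 active means inhibition above the mean over all tested compounds plus 3 SD, cut at about 30% in these data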;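 further: inhibitors block probe labeling of enzyme so polarization drops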
mABHD4 conf: ABHD4 inhibitors, retest, confirmation, biochemical, fluorescence polarization, mouse | shares compounds with mABHD4 FP | purified mABHD4, FP-Rh probe fluorescence polarization | inhibition, % at 8.92 µM | actives 55% (n = 1,800);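 active means mean inhibition across replicates above the hit cutoff set in the primary screen, cut at about 30% in these data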
Numbers stand for hits; n = inactive; x = not tested or not shown.

SMILES | PAFAH1B2 FP inh | PAFAH1B3 inh | pPAFAH FP inh | mABHD4 FP | HTRA1 inh | PAFAH2 FP inh | mABHD4 conf
CC(Oc1ccc2c(-c3ccccc3)cc(=O)oc2c1)C(=O)NCC1CCC(C(=O)O)CC1 (stereo unspecified) | n | n | n | 49 | n | n | 38
O=C1CCC[C@H]2C[C@H](NCc3ccco3)CC[C@]23CCCN13 | x | x | x | n | x | x | x
CC(=O)N(/N=C1\Sc2ccccc2C1=O)c1ccc(C)cc1C | n | n | n | n | n | n | x
CN(C)/C=C/c1oc2ccc(O)cc2c1[N+](=O)[O-] | n | n | n | 32.4 | n | n | n
O=C(c1ccc2nc(-c3ccco3)c(-c3ccco3)nc2c1)N1CCN(c2ccccc2)CC1 | n | n | n | 32 | n | n | n
N#Cc1ccc(OCCCN2CCC(C(O)(C3=CCCC3)c3ccccc3)CC2)cc1 (stereo unspecified) | x | x | x | n | x | x | x
CCOc1ccc(NC(=O)CN(C)C(=O)CC2CC3CCC2C3)cc1OCC (stereo unspecified) | n | n | n | n | n | n | x
CCCCCN1CCCCC(NC(=O)c2c(F)cccc2F)C1=O (stereo unspecified) | x | x | x | n | x | x | x
Nc1c(-c2ccc(C(F)(F)F)cc2)nc2ncccn12 | x | x | x | 37.7 | x | x | n
Oc1ccc(/C=N/Nc2nc(N3CCCC3)nc(N3CCCC3)n2)cc1O | n | n | n | 30 | n | n | n
c1ccc(-c2sc3ccccc3c2-c2ccc(OCCN3CCCC3)cc2)cc1 | n | n | n | 31 | n | n | n
O=C(CSc1nnc(-c2ccncc2)n1-c1ccccc1)Nc1ccc2c(c1)OCCO2 | x | x | x | n | x | x | x
CCOc1ccc(CCNC(=O)CS(=O)Cc2nc(-c3ccc(C)cc3)oc2C)cc1 (stereo unspecified) | n | n | n | 30.4 | n | n | n
Cc1ccc(/C=C2\SC(=S)N(C3CCS(=O)(=O)C3)C2=O)o1 (stereo unspecified) | n | n | n | 34 | n | n | n
Oc1[nH]c2ccc(Br)cc2c1N=NC(=S)Nc1ccc(F)cc1 | n | n | n | n | n | n | x
Cc1ccc(S(=O)(=O)Nc2cc(C(=O)O)ccc2N2CCC(C)CC2)cc1C | x | x | x | n | x | x | x
Cc1cc(O)c(-c2cc(O)c(C)cc2O)cc1O | n | n | n | 32 | n | n | n
O=C(Nc1ccc(N2CCCCC2)cc1)c1ccccc1 | n | n | n | n | n | n | x
Cc1nn(-c2cccc(Cl)c2)c2c1C(c1cccnc1)C(C#N)=C(N)O2 (stereo unspecified) | n | n | n | 31 | n | n | n
O=C(O)[C@H]1CC=C[C@H]2CCN(Cc3ccc(Cl)c(Cl)c3)C(=O)[C@@H]12 | n | n | n | 30 | n | n | n
O=C1C(=O)N(Cc2ccc(-c3ccc(F)nc3)cc2)c2ccc(OC(F)(F)F)cc21 | x | x | x | n | x | x | x
COc1cc(C=C2C(=O)C=CC2=O)ccc1O | x | x | x | 37 | x | x | n
O=C(O)CCCCCNC(=O)c1ccncc1 | n | n | n | n | n | n | x
O=C(O)CCCCCNC(=O)c1ccc(C(=O)NCCCCCC(=O)O)cc1 | n | n | n | 63 | n | n | n
O=C1NNC(c2ccccc2)=N/C1=C\c1ccccc1Cl | n | n | x | n | n | n | x
SMILES | PAFAH1B2 FP inh | PAFAH1B3 inh | pPAFAH FP inh | mABHD4 FP | HTRA1 inh | PAFAH2 FP inh | mABHD4 conf
O=C(CCc1nc(-c2ccccc2F)no1)NCCc1c[nH]c2ccccc12 | x | x | x | n | x | x | x
N#CC1=C(N)C(C#N)(C#N)[C@H](c2ccoc2)[C@H]2CN(Cc3ccccc3)CC=C12 | n | n | n | 31.5 | n | n | n
C=CCN1C(C(=O)OC)CN(Cc2cn(Cc3ccc(C)cc3)nn2)CCS1(=O)=O (stereo unspecified) | x | x | x | n | x | x | x
CC(C)CCN1C(=O)c2cccc3c(N)ccc(c23)C1=O | n | n | n | 50.1 | n | n | 61.6
Cc1ccc(Nc2ccc(C(=O)O)cc2[N+](=O)[O-])cc1 | n | n | n | 30 | n | n | 55
Cc1occc1-c1nnc(SCC(=O)Nc2ccc3ncccc3c2)n1-c1ccccc1 | x | x | x | n | x | x | x
CCCCC#Cc1ccccc1COC[B-](F)(F)F | x | x | x | 75.2 | x | x | 74.6
COc1cc(/C=N/NC(=S)NC2CC3C=CC2C3)cc(OC)c1OC (stereo unspecified) | x | x | n | 29.7 | x | x | 37.8
O=C(O)c1ccc2nc(-c3ccco3)c(-c3ccco3)nc2c1 | 24 | 52 | x | 63 | n | 40 | n
O=C1C[C@@H](O)[C@H](O)c2cccc(O)c21 | x | x | x | 35 | x | x | n
Cc1nc([N+](=O)[O-])cn1CC(Cl)Cn1cc([N+](=O)[O-])nc1C | x | x | x | n | x | x | x
Cc1[nH]c2ccccc2c1CC(=O)Nc1ccc(Nc2cccnc2)c(-c2ccc(F)c(F)c2)c1 | x | x | x | n | x | x | x
COc1ccc(N2CCN(C(=O)Cn3cncn3)CC2)cc1 | n | n | n | 36.6 | n | n | n
COc1ccc(C(N)c2csc(Nc3ccc(C(F)(F)F)cn3)n2)cc1 (stereo unspecified) | x | x | x | 34 | x | x | n
O=C(OCC(=O)N1CCOCC1)c1ccccc1SCC(=O)N1CCCC1 | n | n | n | n | n | n | x
CC(NC(=O)COC(=O)c1ccccc1O)c1ccccc1 (stereo unspecified) | x | x | x | n | n | x | x
Cc1cccc(NC(=S)NNc2ncc(C(F)(F)F)cc2Cl)c1 | n | n | n | n | n | n | x
OCCNc1nc(Nc2ccc(Br)cc2)nc2ccccc12 | x | x | n | 34 | x | x | 47
COC(=O)C[C@H]1CC[C@@H]2[C@H](COc3ccc(NC(=O)c4cccc(F)c4)cc3C(=O)N2C)O1 | x | x | x | n | x | x | x
Nc1ccc2c3c(cccc13)C(=O)N(c1ccccc1)C2=O | n | n | x | 38.3 | n | n | 33.0
COc1ccc(CCNC(=O)COC(=O)/C=C/c2cccc(F)c2)cc1 | n | n | n | n | n | n | x
O=C1[C@H](Cc2ccccc2)NCC=CC[C@H](c2ccc(Cl)cc2)N1Cc1ccc(Cl)cc1 | n | n | x | n | n | n | x
CC(NCC(O)COCCC12CC3CC(CC(C3)C1)C2)c1ccccc1 (stereo unspecified) | n | n | n | 31 | n | n | n
Cc1ccccc1-c1nnc2n1N=C(c1ccc(O)c(O)c1)CS2 | x | x | x | 32 | x | x | n
CC(=O)N1CCC(=NNc2nc3ccccc3s2)CC1 | n | n | n | 33 | n | n | n
C=CCN1C(=O)[C@@H](CC(=O)NCCCC)[C@]2(C(=O)OC)CCCCC=C12 | x | x | x | n | x | x | x
CN(CC(=O)Nc1cccc(F)c1)C(=O)c1ccccc1CCc1ccccc1 | n | n | n | 36.0 | n | n | n
COc1cc(C(=O)OCC(=O)N2CCCC2=O)cc(OC)c1C | n | n | n | 45 | n | n | n
O=C(CCc1ccccc1)N[C@H]1[C@@H](OC(=O)c2ccco2)CCC[C@]12C(=O)N(Cc1ccccc1)c1ccccc12 | x | x | x | n | x | x | x
